EC50 data for 14 compounds are collected here from ChEMBL document CHEMBL1157342, “Isolation of gelsedine-type indole alkaloids from Gelsemium elegans and evaluation of the cytotoxic activity of gelsemium alkaloids for A431 epidermoid carcinoma cells” (J Nat Prod, 2006).

The test system of the assay is A-431. As to the kind of experiment: Cytotoxicity against human A431 cells after 48 hrs by trypan blue test. The class given is functional, cell-based. The note with it: A-431, 48 h. The procedure, abridged:
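A431 human epidermoid carcinoma cells were grown at 5% CO2, 37 °C, seeded in 12-well plates at 1 × 10^5 cells/well and treated at semiconfluence (about 5 × 10^5 cells/well). DMSO stocks (100 mM) were diluted in serum-free RPMI-1640 to 10 nM–100 µM final, with DMSO below 0.1%. After 48 h, cells were counted in a Bürker-Türk chamber with trypan blue. Survival was expressed as % of untreated control. EC50 was taken from three independent experiments, mean ± SEM.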
As a reminder, the EC50 is the concentration giving half of the maximal effect. Higher therefore signals a need for much substance. `CCC1=N[C@H]2C[C@@]3(C(=O)N(OC)c4ccccc43)[C@@H]3OC[C@H]2[C@@]1(O)[C@H]3OC(C)=O` displayed a 50% effective concentration (EC50) of 36 µM. This counts as double-digit micromolar. Next, `CCC1=N[C@H]2C[C@@]3(C(=O)N(OC)c4ccccc43)[C@H]3C[C@@H]1[C@@H]2CO3` [GELSENICINE]: 37 µM. Next, `CC[C@H]1N[C@H]2C[C@@]3(C(=O)N(OC)c4ccccc43)[C@H]3C[C@@H]1[C@@H]2CO3` [GELSEDINE]: 0.35 µM; `CC[C@H]1N[C@H]2C[C@@]3(C(=O)N(OC)c4cc(OC)ccc43)[C@H]3C[C@@H]1[C@@H]2CO3` [GELSEMICINE]: 0.75 µM. Next, `C/C=C1\CN2[C@H]3Cc4c([nH]c5ccccc45)[C@@H]2C[C@@H]1C3(CO)C(=O)OC` (some centres undefined): more than 100 µM; `CCC1=N[C@H]2C[C@@]3(C(=O)N(OC)c4ccccc43)[C@@H]3OC[C@H]2[C@@]1(O)[C@H]3O`: 1.3 µM. Turning to `C=C[C@]12CN(C)[C@@H]3[C@H]4CO[C@H](C[C@H]41)[C@]1(C(=O)Nc4ccccc41)[C@@H]32` [GELSEMINE], the EC50 is more than 100 µM. `C/C=C1\CN(C)[C@H]2C[C@@]3(C(=O)N(OC)c4ccccc43)[C@H]3C[C@@H]1[C@@H]2CO3` [HUMANTENINE] showed an EC50 of more than 100 µM. Next, `CCC1=N[C@H]2C[C@@]3(C(=O)N(OC)c4ccccc43)[C@@H]3OC[C@H]2[C@H]1[C@H]3OC(C)=O`: 0.25 µM.

`CCC(=O)[C@]12N[C@H]3C[C@@]4(C(=O)N(OC)c5ccccc54)[C@H](OC[C@H]31)[C@@H]2O` [GELSEMOXONINE]: the EC50 was more than 100 µM. The value for `CCC1=N[C@H]2C[C@@]3(C(=O)N(OC)c4ccccc43)[C@@H]3OC[C@H]2[C@H]1[C@H]3O` was more than 100 µM; that for `C=C[C@@]12CN(C)[C@H]3C[C@]14C(=Nc1ccccc14)[C@@H]1C[C@@H]2[C@@H]3CO1` [KOUMINE] was more than 100 µM; that for `CCC1=N[C@H]2C[C@@]3(C(=O)N(OC)c4cc(OC)ccc43)[C@@H]3OC[C@H]2[C@H]1[C@H]3O` was more than 100 µM. The value for `C/C=C1\CN(C)[C@H]2C[C@@]3(C(=O)N(OC)c4cc(OC)ccc43)[C@H]3C[C@@H]1[C@@H]2CO3` was more than 100 µM.
